Results of several laboratories.
Compare with care: the assays were run in different laboratories.
Cell line: Calu-3
Observed: cell growth or viability

CC(C)[C@H](NC(=O)c1ccccc1NC(=O)c1ccccc1)C(=O)N[C@H](CO)C(C)C
CC50 (MTT; 48 h): > 250 µM

COc1cc(Nc2ccnc3ccc(Br)cc23)cc(OC)c1OC
CC50 (resazurin): > 60 µM

CN(C)C(=O)COC(=O)Cc1ccc(OC(=O)c2ccc(NC(=N)N)cc2)cc1
CC50 (ATP luminescence): > 200 µM

O=C(NCc1ccc(F)cc1)c1cccc(Nc2ccc(-c3ccccc3)nn2)c1
CC50 (MTS; 48 h): > 100 µM

CCC(CC)COC(=O)[C@H](C)N[P@](=O)(OC[C@H]1O[C@@](C#N)(c2ccc3c(N)ncnn23)[C@H](O)[C@@H]1O)Oc1ccccc1
CC50 (MTT; 48 h): ≥ 250 µM

COc1cc2ncnc(Nc3ccc(F)c(Cl)c3)c2cc1OCCCN1CCOCC1
CC50 (resazurin): > 60 µM

O=C(Nc1ccc2c(c1)OCO2)c1nnc(C(=O)N2CCCC(C(=O)NCc3ccccc3)C2)s1 (centres unmarked)
CC50 (MTT; 48 h): 151 µM

CN1C(=O)c2ccccc2[S+]([O-])c2cc([N+](=O)[O-])ccc2S1(=O)=O (centres unmarked)
CC50 (MTT; 72 h): > 100 µM

CCOC(=O)c1c(NCc2ccc(SC)cc2)c2cccc(C)c2[nH]c1=O
CC50 (MTS; 48 h): > 100 µM

CCS(=O)(=O)N1CC(CC#N)(n2cc(-c3ncnc4[nH]ccc34)cn2)C1
CC50 (resazurin): > 60 µM

O=C1Nc2cc(C(F)(F)F)ccc2Oc2ccsc21
CC50 (MTT; 72 h): > 100 µM
